The nature of data set [1]: Cytotoxicity against African green monkey COS-1 cells assessed as cell viability at EC50 concentration for PPAR activation assay by LDH assay. The class given is cell-based. The conditions noted are these: chlorocebus aethiops, read-out: Activity. In short, it runs like this:
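Assayed in the same COS-1 cultures as the Gal4-LBD PPAR reporter assays. Lactate dehydrogenase released into the medium was measured with a commercial kit per the maker's protocol. Absorbance was read at 492/750 nm.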

Data set [2] can be described thus: Cytotoxicity against African green monkey COS-1 cells assessed as cell viability at EC50 concentration for PPAR activation assay by XTT assay. The class given is cell-based. Particulars: chlorocebus aethiops, read-out: Activity. In outline:
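Run on COS-1 cells treated in parallel with the Gal4-LBD PPAR reporter assays. Metabolic NAD(P)H flux was measured by kit XTT assay per the maker's protocol. Absorbance was read at 450/690 nm.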

Data set [3] deals with T1, Peroxisome proliferator-activated receptor alpha (Homo sapiens, UniProt Q07869).
T1 sequence (Q07869 whole entry): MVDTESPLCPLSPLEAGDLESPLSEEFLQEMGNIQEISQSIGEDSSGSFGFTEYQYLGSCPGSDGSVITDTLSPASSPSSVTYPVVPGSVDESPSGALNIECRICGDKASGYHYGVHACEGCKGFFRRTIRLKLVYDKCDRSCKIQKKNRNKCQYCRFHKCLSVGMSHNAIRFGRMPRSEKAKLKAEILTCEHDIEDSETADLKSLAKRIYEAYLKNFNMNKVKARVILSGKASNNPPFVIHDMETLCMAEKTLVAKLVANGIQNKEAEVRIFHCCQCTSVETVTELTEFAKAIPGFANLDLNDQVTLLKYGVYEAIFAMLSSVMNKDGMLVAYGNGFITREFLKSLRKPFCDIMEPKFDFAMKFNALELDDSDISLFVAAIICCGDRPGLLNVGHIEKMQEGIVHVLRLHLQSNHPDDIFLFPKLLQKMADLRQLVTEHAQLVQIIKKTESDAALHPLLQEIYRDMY
Put plainly: Agonist activity at recombinant human PPARalpha LBD (168 to 468 residues) expressed in African green monkey COS-1 cells incubated for 18 hrs by luciferase reporter gene assay. The class given is cell-based. In short, it runs like this:
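Transient Gal4 one-hybrid assay in COS-1 cells (7×10^4 per well), transfected 24 h after seeding. Plasmids were Gal4-DBD fused to the human nuclear receptor LBD, a 5×UAS-SV40 luciferase reporter and pRL-CMV Renilla control. Ligand in DMSO (final 0.1%) was added 5 h post-transfection. Dual-luciferase activity was read after 18 h, expressed as RLU, from three biological replicates in quadruplicate.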
For orientation: In a reporter assay the amount or activity of a reporter protein is the signal.

The target in data set [4] is T2, Peroxisome proliferator-activated receptor gamma (Homo sapiens) (UniProt P37231).
T2 sequence (whole entry): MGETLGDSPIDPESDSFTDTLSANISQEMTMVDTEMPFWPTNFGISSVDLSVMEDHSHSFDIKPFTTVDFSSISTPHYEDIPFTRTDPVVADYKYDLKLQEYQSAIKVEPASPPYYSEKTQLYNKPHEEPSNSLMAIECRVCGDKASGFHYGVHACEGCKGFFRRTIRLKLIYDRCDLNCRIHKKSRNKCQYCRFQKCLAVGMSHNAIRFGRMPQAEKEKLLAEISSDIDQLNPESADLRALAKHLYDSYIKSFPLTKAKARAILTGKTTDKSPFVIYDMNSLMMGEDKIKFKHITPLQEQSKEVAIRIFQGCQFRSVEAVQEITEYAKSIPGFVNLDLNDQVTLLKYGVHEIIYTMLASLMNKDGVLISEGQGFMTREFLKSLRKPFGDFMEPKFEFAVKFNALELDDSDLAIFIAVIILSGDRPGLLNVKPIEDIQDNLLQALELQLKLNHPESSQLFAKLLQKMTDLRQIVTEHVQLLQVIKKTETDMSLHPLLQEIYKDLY
Put plainly: Agonist activity at human PPARgamma in 8 day differentiated human SGBS cells assessed as decrease in TNF gene expression at 2 uM incubated for 24 hrs by SYBR-green based qPCR analysis. A general note: In qPCR the cycle at which signal appears reflects the starting amount.

For data set [5], the target named is T2, Peroxisome proliferator-activated receptor gamma (Homo sapiens). Put plainly: Agonist activity at human PPARgamma in 8 day differentiated human SGBS cells assessed as decrease in […] gene expression at 2 uM incubated for 24 hrs by SYBR-green based qPCR analysis.
The target is the same in data set [6]. Put plainly: Agonist activity at human PPARgamma in 8 day differentiated human SGBS cells assessed as decrease in CXCL1 gene expression at 2 uM incubated for 24 hrs by SYBR-green based qPCR analysis.
For data set [7] the target is unchanged. Put plainly: Agonist activity at human PPARgamma in 8 day differentiated human SGBS cells assessed as decrease in IL-1 beta gene expression at 2 uM incubated for 24 hrs by SYBR-green based qPCR analysis.
Data set [8] shares this target. Put plainly: Agonist activity at human PPARgamma in 8 day differentiated human SGBS cells assessed as decrease in CXCL5 gene expression at 2 uM incubated for 24 hrs by SYBR-green based qPCR analysis.

Drawing on ChEMBL document CHEMBL4715825, “Synthesis and biological evaluations of marine oxohexadecenoic acids: PPARα/γ dual agonism and anti-diabetic target gene effects” (Eur J Med Chem, 2018), this text covers viability, EC50 and Activity for three molecules.

The structures appear in SMILES notation. The source made the active and inactive calls. The rule behind the calls is not given here. A value given as a limit tells only on which side of the number the result lay.

On to `Cc1cccc(Nc2cc(Cl)nc(SCC(=O)O)n2)c1C` [PIRINIXIC ACID], for which the viability in data set [1] and in data set [2] was over 95% in each case.
The term EC50 denotes the concentration giving half of the maximal effect. Turning to `CCCCCCCCCCCCCCCC(=O)O` [PALMITIC ACID], the viability is over 95% in data set [1] and over 90% in data set [2]. Moreover, the EC50 in data set [3] stood at 35 µM.
In the case of `CN(CCOc1ccc(CC2SC(=O)NC2=O)cc1)c1ccccn1` (configuration not stated) [ROSIGLITAZONE], the viability in data set [1] and in data set [2] was over 95% in each case. The result in data set [4], in data set [5], in data set [6], in data set [7] and in data set [8] was inactive.
